# Results published in ChEMBL document CHEMBL5058577, “EUbOPEN Chemogenomics Library 2 (Multiplex)” (2022).
# System: U2OS
# Assay: Multiplex assay against U2OS
# Type: toxicity, cell-based
# Conditions: human
# Summary of the method: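 On a CQ1 microscope at 37°C and 5% CO2, live cells were imaged after compound addition. They had been stained at seeding with Hoechst33342, BioTracker Green Microtubule Cytoskeleton Dye, MitoTracker Red and Annexin V Alexa Fluor 680. CellPathfinder machine-learning gating assigned cells to Hoechst high-intensity objects or normal cells, normal cells to healthy, pyknosed or fragmented nuclei, and pyknosed cells to mitotic or apoptotic. Tubulin, mitochondrial-mass and membrane-permeability phenotypes are per cents of healthy-nucleus cells.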
# [1] = 12 h, 1 µM, compound concentration 1 uM, replicate 1
# [2] = 12 h, 1 µM, compound concentration 1 uM, replicate 2
# [3] = 12 h, 10 µM, compound concentration 10 uM, replicate 1
# [4] = 12 h, 10 µM, compound concentration 10 uM, replicate 2
# [5] = 24 h, 1 µM, compound concentration 1 uM, replicate 1
# [6] = 24 h, 1 µM, compound concentration 1 uM, replicate 2
# [7] = 24 h, 10 µM, compound concentration 10 uM, replicate 1
# [8] = 24 h, 10 µM, compound concentration 10 uM, replicate 2
# [9] = 48 h, 1 µM, compound concentration 1 uM, replicate 1
# [10] = 48 h, 1 µM, compound concentration 1 uM, replicate 2
# [11] = 48 h, 10 µM, compound concentration 10 uM, replicate 1
# [12] = 48 h, 10 µM, compound concentration 10 uM, replicate 2
compound,measurement,setting,value
O=c1ccc2ccc(OCCCCN3CCN(c4cccc5sccc45)CC3)cc2[nH]1 [BREXPIPRAZOLE],Population Apoptotic (%),[1],73%
same,Population Fragmented Nuclei (%),[1],23%
same,Population Healthy Nuclei (%),[1],62%
same,Population Hoechst High Intensity Objects (%),[1],6%
same,Population Membrane Permeable-Phenotype (%),[1],40%
same,Population Mitochondria Different-Phenotype (%),[1],19%
same,Population Mitotic Cells (%),[1],26%
same,Population Normal (%),[1],93%
same,Population Pyknosed Nuclei (%),[1],13%
same,Population Tubulin-Different-Phenotype (%),[1],36%
same,Total Cell Count,[1],178
same,Population Apoptotic (%),[2],55%
same,Population Fragmented Nuclei (%),[2],16%
same,Population Healthy Nuclei (%),[2],69%
same,Population Hoechst High Intensity Objects (%),[2],2%
same,Population Membrane Permeable-Phenotype (%),[2],32%
same,Population Mitochondria Different-Phenotype (%),[2],24%
same,Population Mitotic Cells (%),[2],44%
same,Population Normal (%),[2],97%
same,Population Pyknosed Nuclei (%),[2],14%
same,Population Tubulin-Different-Phenotype (%),[2],30%
same,Total Cell Count,[2],126
same,Population Apoptotic (%),[3],86%
same,Population Fragmented Nuclei (%),[3],31%
same,Population Healthy Nuclei (%),[3],27%
same,Population Hoechst High Intensity Objects (%),[3],6%
same,Population Membrane Permeable-Phenotype (%),[3],57%
same,Population Mitochondria Different-Phenotype (%),[3],82%
same,Population Mitotic Cells (%),[3],13%
same,Population Normal (%),[3],93%
same,Population Pyknosed Nuclei (%),[3],41%
same,Population Tubulin-Different-Phenotype (%),[3],83%
same,Total Cell Count,[3],220
same,Population Apoptotic (%),[4],82%
same,Population Fragmented Nuclei (%),[4],21%
same,Population Healthy Nuclei (%),[4],43%
same,Population Hoechst High Intensity Objects (%),[4],9%
same,Population Membrane Permeable-Phenotype (%),[4],53%
same,Population Mitochondria Different-Phenotype (%),[4],90%
same,Population Mitotic Cells (%),[4],17%
same,Population Normal (%),[4],90%
same,Population Pyknosed Nuclei (%),[4],35%
same,Population Tubulin-Different-Phenotype (%),[4],95%
same,Total Cell Count,[4],109
same,Population Apoptotic (%),[5],68%
same,Population Fragmented Nuclei (%),[5],26%
same,Population Healthy Nuclei (%),[5],55%
same,Population Hoechst High Intensity Objects (%),[5],3%
same,Population Membrane Permeable-Phenotype (%),[5],19%
same,Population Mitochondria Different-Phenotype (%),[5],22%
same,Population Mitotic Cells (%),[5],31%
same,Population Normal (%),[5],96%
same,Population Pyknosed Nuclei (%),[5],18%
same,Population Tubulin-Different-Phenotype (%),[5],18%
same,Total Cell Count,[5],181
same,Population Apoptotic (%),[6],66%
same,Population Fragmented Nuclei (%),[6],12%
same,Population Healthy Nuclei (%),[6],67%
same,Population Membrane Permeable-Phenotype (%),[6],22%
same,Population Mitochondria Different-Phenotype (%),[6],28%
same,Population Mitotic Cells (%),[6],33%
same,Population Pyknosed Nuclei (%),[6],19%
same,Population Tubulin-Different-Phenotype (%),[6],16%
same,Total Cell Count,[6],128
same,Population Apoptotic (%),[7],93%
same,Population Fragmented Nuclei (%),[7],30%
same,Population Healthy Nuclei (%),[7],25%
same,Population Hoechst High Intensity Objects (%),[7],13%
same,Population Membrane Permeable-Phenotype (%),[7],47%
same,Population Mitochondria Different-Phenotype (%),[7],67%
same,Population Mitotic Cells (%),[7],6%
same,Population Normal (%),[7],86%
same,Population Pyknosed Nuclei (%),[7],44%
same,Population Tubulin-Different-Phenotype (%),[7],76%
same,Total Cell Count,[7],213
same,Population Apoptotic (%),[8],91%
same,Population Fragmented Nuclei (%),[8],19%
same,Population Healthy Nuclei (%),[8],26%
same,Population Hoechst High Intensity Objects (%),[8],22%
same,Population Membrane Permeable-Phenotype (%),[8],56%
same,Population Mitochondria Different-Phenotype (%),[8],86%
same,Population Mitotic Cells (%),[8],8%
same,Population Normal (%),[8],77%
same,Population Pyknosed Nuclei (%),[8],54%
same,Population Tubulin-Different-Phenotype (%),[8],91%
same,Total Cell Count,[8],112
same,Population Apoptotic (%),[9],64%
same,Population Fragmented Nuclei (%),[9],21%
same,Population Healthy Nuclei (%),[9],61%
same,Population Hoechst High Intensity Objects (%),[9],4%
same,Population Membrane Permeable-Phenotype (%),[9],9%
same,Population Mitochondria Different-Phenotype (%),[9],12%
same,Population Mitotic Cells (%),[9],35%
same,Population Normal (%),[9],95%
same,Population Pyknosed Nuclei (%),[9],16%
same,Population Tubulin-Different-Phenotype (%),[9],8%
same,Total Cell Count,[9],240
same,Population Apoptotic (%),[10],73%
same,Population Fragmented Nuclei (%),[10],22%
same,Population Healthy Nuclei (%),[10],56%
same,Population Hoechst High Intensity Objects (%),[10],2%
same,Population Membrane Permeable-Phenotype (%),[10],34%
same,Population Mitochondria Different-Phenotype (%),[10],31%
same,Population Mitotic Cells (%),[10],26%
same,Population Normal (%),[10],97%
same,Population Pyknosed Nuclei (%),[10],21%
same,Population Tubulin-Different-Phenotype (%),[10],18%
same,Total Cell Count,[10],161
same,Population Apoptotic (%),[11],96%
same,Population Fragmented Nuclei (%),[11],45%
same,Population Healthy Nuclei (%),[11],12%
same,Population Hoechst High Intensity Objects (%),[11],26%
same,Population Membrane Permeable-Phenotype (%),[11],45%
same,Population Mitochondria Different-Phenotype (%),[11],30%
same,Population Mitotic Cells (%),[11],3%
same,Population Normal (%),[11],73%
same,Population Pyknosed Nuclei (%),[11],41%
same,Population Tubulin-Different-Phenotype (%),[11],40%
same,Total Cell Count,[11],215
same,Population Apoptotic (%),[12],100%
same,Population Fragmented Nuclei (%),[12],29%
same,Population Healthy Nuclei (%),[12],14%
same,Population Hoechst High Intensity Objects (%),[12],32%
same,Population Membrane Permeable-Phenotype (%),[12],70%
same,Population Mitochondria Different-Phenotype (%),[12],90%
same,Population Mitotic Cells (%),[12],0%
same,Population Normal (%),[12],67%
same,Population Pyknosed Nuclei (%),[12],56%
same,Population Tubulin-Different-Phenotype (%),[12],90%
same,Total Cell Count,[12],105
